Experimental data taken from ChEMBL document CHEMBL2177094, “Structure dependence of long-chain [18F]fluorothia fatty acids as myocardial fatty acid oxidation probes” (J Med Chem, 2012).

Columns and labels:
[1] = test system: Heart; experiment: Drug uptake in overnight fasted Sprague-Dawley rat heart at 0.7 to 1.4 MBq, iv at 120 mins; assay type: ADME, organism-based; conditions: in vivo, 2 h
Method in brief: (§1)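 Overnight-fasted female Sprague-Dawley rats under isoflurane received the [18F] tracer in 0.5–1.0% BSA/saline by tail vein. POCA group: 30 mg/kg i.p. 2 h before tracer. Tissues were excised at 30 or 120 min, weighed and gamma-counted with decay correction. Uptake = % dose kg/g, i.e. CPM tissue × body wt (kg) × 100 / (tissue wt (g) × CPM dose). n = 5–6.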

[2] = test system: Blood; experiment: Drug uptake in overnight fasted Sprague-Dawley rat blood at 0.7 to 1.4 MBq, iv preincubated with POCA for 2 hrs before compound administration measured at 30 mins post treatment; assay type: ADME, organism-based; conditions: in vivo, 0.5 h; method in brief: as §1
[3] = test system: Liver; experiment: Drug uptake in overnight fasted Sprague-Dawley rat liver at 0.7 to 1.4 MBq, iv preincubated with POCA for 2 hrs before compound administration measured at 30 mins post treatment; assay type: ADME, organism-based; conditions: in vivo, 0.5 h
Method in brief: (§2)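 Female rats fasted overnight, under isoflurane (3.5% induction, 1.5% maintenance). 18F-labelled tracer formulated in 0.5–1.0% BSA/saline, injected via tail vein. Tissues harvested at 30 or 120 min, weighed, gamma-counted, decay-corrected. Uptake expressed as % dose kg/g, i.e. tissue CPM × body wt (kg) × 100 / (tissue wt (g) × dose CPM). POCA groups received 30 mg/kg i.p. 2 h before tracer. n = 5–6.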

[4] = test system: Liver; experiment: Biodistribution in overnight fasted Sprague-Dawley rat liver organic fraction at 0.7 to 1.4 MBq, iv at 120 mins by Folch-type extraction method; assay type: ADME, organism-based; conditions: in vivo, 2 h
Method in brief: (§3)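 Female Sprague-Dawley rats, fasted overnight, under isoflurane (3.5% induction, 1.5% maintenance). [18F] tracer in 0.5–1.0% BSA/saline was given by tail vein. POCA group: 30 mg/kg i.p. 120 min before tracer. About 0.5 g tissue was homogenized and sonicated in chloroform/methanol (2:1) at 0 °C, then 40% urea and 5% H2SO4 were added and spun 10 min at 1,800 g. Aqueous, organic and pellet fractions were counted as % of total.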

[5] = test system: Heart; experiment: Drug uptake in overnight fasted Sprague-Dawley rat heart at 0.7 to 1.4 MBq, iv preincubated with POCA for 2 hrs before compound administration measured at 30 mins post treatment; assay type: ADME, organism-based; conditions: in vivo, 0.5 h; method in brief: as §2
[6] = test system: Bone; experiment: Drug uptake in overnight fasted Sprague-Dawley rat bone at 9 to 11 MBq, iv at 55 to 115 mins by microPET analysis; assay type: ADME, organism-based, Bone element; conditions: in vivo
Method in brief: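 Overnight-fasted female Sprague-Dawley rats under isoflurane were scanned by microPET/CT after tail-vein tracer. Dynamic acquisition over the upper thorax ran for 50 min, then a static whole-body scan from 55–115 min p.i. 2–5 rats per tracer; preliminary, representative images.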

[7] = test system: Heart; experiment: Drug uptake in overnight fasted Sprague-Dawley rat heart at 9 to 11 MBq, iv at 5 mins by microPET analysis; assay type: ADME, organism-based; conditions: in vivo
Method in brief: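 Female rats fasted overnight, under isoflurane. 18F-labelled tracer (9–11 MBq) given into a tail vein. Dynamic PET acquisition over the upper thorax for 50 min, then a static whole-body scan 55–115 min post-injection. 2–5 rats per tracer.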

[8] = test system: Liver; experiment: Biodistribution in overnight fasted Sprague-Dawley rat liver pellet fraction at 0.7 to 1.4 MBq, iv preincubated with POCA for 2 hrs before compound administration measured at 30 mins post treatment by Folch-type extraction method; assay type: ADME, organism-based; conditions: in vivo, 0.5 h; method in brief: as §3
[9] = test system: Liver; experiment: Biodistribution in overnight fasted Sprague-Dawley rat liver organic fraction at 0.7 to 1.4 MBq, iv preincubated with POCA for 2 hrs before compound administration measured at 30 mins post treatment by Folch-type extraction method; assay type: ADME, organism-based; conditions: in vivo, 0.5 h; method in brief: as §3
[10] = test system: Muscle tissue; experiment: Ratio of drug uptake in overnight fasted Sprague-Dawley rat muscle at 0.7 to 1.4 MBq, iv preincubated with POCA for 2 hrs before compound administration measured at 120 mins post treatment to drug uptake in overnight fasted Sprague-Dawley rat muscle at 0.7 to 1.4 MBq, iv at 120 mins; assay type: ADME, organism-based; conditions: in vivo
Method in brief: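 Ratio of skeletal muscle uptake (% dose kg/g) 120 min after tail-vein tracer in rats given POCA 30 mg/kg i.p. 2 h beforehand to that in fasted control rats. Radioactivity was decay-corrected and normalized to tissue and body weight.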

[11] = test system: Bone; experiment: Drug uptake in overnight fasted Sprague-Dawley rat bone at 0.7 to 1.4 MBq, iv at 30 mins; assay type: ADME, organism-based, Bone element; conditions: in vivo, 0.5 h; method in brief: as §1
[12] = test system: Heart; experiment: Ratio of drug uptake in overnight fasted Sprague-Dawley rat heart at 0.7 to 1.4 MBq, iv at 30 mins to drug uptake in overnight fasted Sprague-Dawley rat heart at 0.7 to 1.4 MBq, iv preincubated with POCA for 2 hrs before compound administration measured at 30 mins post treatment; assay type: ADME, organism-based; conditions: in vivo, 0.5 h
Method in brief: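 Ratio of heart uptake (% dose kg/g) 30 min after tail-vein tracer in fasted control rats to that in rats given POCA 30 mg/kg i.p. 2 h before tracer. Tissue radioactivity was decay-corrected and weight-normalized.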

[13] = test system: Heart; experiment: Metabolic stability in overnight fasted Sprague-Dawley rat heart at 9 to 11 MBq, iv measured at 55 to 115 mins by microPET analysis; assay type: ADME, organism-based; conditions: in vivo

| Drug uptake [1] [%IDKg/g] | Drug uptake [2] [%IDKg/g] | Drug uptake [3] [%IDKg/g] | Drug uptake [4] [%] | Drug uptake [5] [%IDKg/g] | Drug uptake [6] | Drug uptake [7] | Drug uptake [8] [%] | Drug uptake [9] [%] | Ratio [10] | Drug uptake [11] [%IDKg/g] | Ratio [12] | Stability [13] | Compound |
| --- | --- | --- | --- | --- | --- | --- | --- | --- | --- | --- | --- | --- | --- |
| 0.2815 | 0.051 | 0.8492 | 35.26 | 0.3331 | Active | Active | 34.35 | 54.88 | 2.2 | 0.1171 |  |  | O=C(O)CCCCSCCCCCCCCCCCC[18F] |
| 0.2144 | 0.051 | 0.4064 | 55.69 | 0.1814 | Active | Active | 16.53 | 51.76 |  | 0.2309 | 1.7 |  | O=C(O)CCSCCCCCCCCCCCCCC[18F] |
| 0.1069 | 0.0633 | 0.6197 | 31.39 | 0.0792 | Active | Active | 38.07 | 41.68 | 2.7 | 0.235 |  |  | O=C(O)CCSCCCCCCCCCCCC[18F] |
| 0.8164 | 0.0606 | 0.8162 | 34.75 | 0.1155 | Active | Active | 24.88 | 58.8 |  | 0.1531 |  | Stable | O=C(O)CCSCCCC/C=C\CCCCCCCC[18F] |
